Article PMC11333997 (RSC Advances, 2024)

What was measured:
[1] = tested on: WI-38 normal human lung fibroblast cells; assay: MTT cytotoxicity on normal fibroblast cell line; format: cell-based; conditions: WI-38, read-out: IC50 WI-38
[2] = tested on: HEPG-2 hepatocellular carcinoma cells; assay: MTT in vitro anti-tumor screening; format: cell-based; conditions: Homo sapiens, HepG2, read-out: IC50 HEPG-2
EGFR = EGFR (Homo sapiens, UniProt P00533); assay: In vitro EGFR kinase inhibition assay; format: biochemical
Chain of EGFR (P00533 25-1210): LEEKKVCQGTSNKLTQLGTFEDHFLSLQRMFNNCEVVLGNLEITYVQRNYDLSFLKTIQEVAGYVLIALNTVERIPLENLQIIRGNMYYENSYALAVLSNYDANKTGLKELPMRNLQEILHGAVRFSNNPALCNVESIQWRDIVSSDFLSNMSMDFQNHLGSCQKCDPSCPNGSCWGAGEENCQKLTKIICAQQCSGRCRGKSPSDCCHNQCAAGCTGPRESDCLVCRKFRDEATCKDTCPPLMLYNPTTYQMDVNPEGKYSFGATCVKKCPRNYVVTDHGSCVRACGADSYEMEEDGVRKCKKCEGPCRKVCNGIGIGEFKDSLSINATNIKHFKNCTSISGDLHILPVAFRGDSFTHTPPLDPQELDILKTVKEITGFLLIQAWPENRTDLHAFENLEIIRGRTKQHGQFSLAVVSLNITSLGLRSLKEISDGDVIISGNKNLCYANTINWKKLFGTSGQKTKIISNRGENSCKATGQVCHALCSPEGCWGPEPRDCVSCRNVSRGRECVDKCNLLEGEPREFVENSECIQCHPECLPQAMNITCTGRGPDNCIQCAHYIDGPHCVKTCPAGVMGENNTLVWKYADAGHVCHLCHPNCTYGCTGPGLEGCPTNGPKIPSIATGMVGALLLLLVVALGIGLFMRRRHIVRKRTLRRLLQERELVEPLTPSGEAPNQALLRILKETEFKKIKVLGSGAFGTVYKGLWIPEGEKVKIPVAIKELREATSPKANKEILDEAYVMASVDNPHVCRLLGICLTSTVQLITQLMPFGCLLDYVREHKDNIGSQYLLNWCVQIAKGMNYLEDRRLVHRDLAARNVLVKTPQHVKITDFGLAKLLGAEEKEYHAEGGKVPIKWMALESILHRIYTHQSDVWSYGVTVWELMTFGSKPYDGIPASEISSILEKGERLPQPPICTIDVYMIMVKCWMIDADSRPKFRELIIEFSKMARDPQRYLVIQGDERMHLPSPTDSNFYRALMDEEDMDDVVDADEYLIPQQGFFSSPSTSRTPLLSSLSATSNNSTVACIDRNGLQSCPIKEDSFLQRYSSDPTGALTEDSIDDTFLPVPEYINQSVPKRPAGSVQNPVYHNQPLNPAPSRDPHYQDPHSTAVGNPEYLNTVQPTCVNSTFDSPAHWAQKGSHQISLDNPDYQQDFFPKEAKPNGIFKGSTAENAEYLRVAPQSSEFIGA

VEGFR-2 = VEGFR-2 (Homo sapiens, UniProt P35968); assay: biochemical
Chain of VEGFR-2 (P35968 20-1356): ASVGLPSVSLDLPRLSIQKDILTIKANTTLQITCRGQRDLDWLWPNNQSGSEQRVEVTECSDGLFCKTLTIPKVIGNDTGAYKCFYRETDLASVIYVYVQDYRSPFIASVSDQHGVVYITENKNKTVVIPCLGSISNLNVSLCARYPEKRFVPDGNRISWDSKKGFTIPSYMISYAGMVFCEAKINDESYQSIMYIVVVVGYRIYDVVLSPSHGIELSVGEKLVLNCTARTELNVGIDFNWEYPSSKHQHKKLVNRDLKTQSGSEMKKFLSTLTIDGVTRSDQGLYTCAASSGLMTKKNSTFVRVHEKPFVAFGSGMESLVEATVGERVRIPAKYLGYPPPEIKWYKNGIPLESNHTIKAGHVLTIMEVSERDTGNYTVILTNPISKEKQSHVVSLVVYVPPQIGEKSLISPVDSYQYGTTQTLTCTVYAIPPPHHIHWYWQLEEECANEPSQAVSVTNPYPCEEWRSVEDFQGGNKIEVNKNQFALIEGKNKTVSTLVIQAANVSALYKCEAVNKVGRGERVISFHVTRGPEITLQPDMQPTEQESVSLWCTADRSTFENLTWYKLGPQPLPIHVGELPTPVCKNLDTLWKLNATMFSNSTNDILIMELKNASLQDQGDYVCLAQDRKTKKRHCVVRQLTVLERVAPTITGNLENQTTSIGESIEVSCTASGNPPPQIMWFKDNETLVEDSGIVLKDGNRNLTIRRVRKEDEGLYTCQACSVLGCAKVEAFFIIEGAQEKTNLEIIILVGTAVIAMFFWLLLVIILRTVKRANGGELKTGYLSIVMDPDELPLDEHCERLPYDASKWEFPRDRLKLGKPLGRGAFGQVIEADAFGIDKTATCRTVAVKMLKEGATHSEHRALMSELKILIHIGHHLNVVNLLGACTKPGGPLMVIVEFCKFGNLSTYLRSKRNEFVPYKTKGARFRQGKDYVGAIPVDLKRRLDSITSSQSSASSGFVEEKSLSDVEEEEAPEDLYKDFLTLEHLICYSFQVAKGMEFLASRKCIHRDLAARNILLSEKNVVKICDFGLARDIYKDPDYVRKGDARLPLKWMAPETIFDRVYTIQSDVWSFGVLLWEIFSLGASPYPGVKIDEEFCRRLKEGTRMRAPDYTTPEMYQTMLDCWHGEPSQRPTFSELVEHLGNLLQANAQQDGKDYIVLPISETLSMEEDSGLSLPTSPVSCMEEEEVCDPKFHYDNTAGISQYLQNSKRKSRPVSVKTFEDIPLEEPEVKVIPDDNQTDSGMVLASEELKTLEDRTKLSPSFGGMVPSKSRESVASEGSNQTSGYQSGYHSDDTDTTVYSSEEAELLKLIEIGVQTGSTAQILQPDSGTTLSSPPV

HCT-116 cells = assay: Flow cytometry cell cycle analysis; format: cell-based, human
Outline: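 HCT-116 cells exposed to the test compound for 24 h, with DMSO as control. Cells were stained with propidium iodide, and DNA ploidy was analysed on a FACSCalibur flow cytometer. The percentage of cells in G0–G1, S and G2-M phases was reported.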

[3] = tested on: HEPG-2, HCT-116 and MCF-7 cell lines; assay: MTT anti-tumor screening, values over the cancer cell line panel; format: cell-based; conditions: Homo sapiens, read-out: IC50 range over the cancer cell lines
EGFR/VEGFR-2 = EGFR/VEGFR-2 enzyme inhibition, both kinases stated together; format: biochemical; conditions: compared with the tested analogues (4)
[4] = tested on: MCF-7 breast cancer cells; assay: MTT in vitro anti-tumor screening; format: cell-based, human; conditions: read-out: IC50 MCF-7, mean of three independent experiments ± SD

COc1ccc(NC(=O)NNC(=O)CSc2nc3ccccc3c(=O)n2-c2ccc(C)cc2)cc1 [Compound 8, N-(4-Methoxyphenyl)-2-(2-((4-oxo-3-(p-tolyl)-3,4-dihydroquinazolin-2-yl)thio)acetyl)hydrazinecarboxamide]
IC50 [1]: 31.8 ± 2.2 µM | IC50 [2]: > 100 µM

O=C(CSc1nc2ccccc2c(=O)n1-c1ccc(Cl)cc1)NNC(=O)Nc1ccc(Cl)cc1 [Compound 14, N-(4-Chlorophenyl)-2-(2-((3-(4-chlorophenyl)-4-oxo-3,4-dihydroquinazolin-2-yl)thio)acetyl)hydrazinecarboxamide]
IC50 [1]: 16.7 ± 1.4 µM | IC50 [2]: 29.8 ± 1.8 µM

Cc1ccc(-n2c(SCC(=O)NNC(=O)Nc3ccccc3)nc3ccccc3c2=O)cc1 [Compound 4, 2-(2-((4-Oxo-3-(p-tolyl)-3,4-dihydroquinazolin-2-yl)thio)acetyl)-N-phenylhydrazinecarboxamide]
IC50 [1]: 45.6 ± 2.4 µM | IC50 [2]: 3.92 ± 0.2 µM | IC50 (EGFR): 0.049 ± 0.002 µM | IC50 (VEGFR-2): 0.054 ± 0.002 µM | Cell cycle distribution G2-M (HCT-116 cells; at IC50 concentration, 24 h, control 19.54%): 8.65% | Cell cycle distribution S (HCT-116 cells; at IC50 concentration, 24 h, control 36.53%): 36.18% | Cell cycle distribution G0–G1 (HCT-116 cells; at IC50 concentration, 24 h, control 43.93%): 55.17% | cell cycle arrest phase (HCT-116 cells; flow cytometry): G1 phase | IC50 [3]: 1.5 to 5.86 µM

O=C(CSc1nc2ccccc2c(=O)n1-c1ccc(Cl)cc1)NNC(=O)Nc1ccc(F)cc1 [Compound 13, 2-(2-((3-(4-Chlorophenyl)-4-oxo-3,4-dihydroquinazolin-2-yl)thio)acetyl)-N-(4-fluorophenyl)hydrazinecarboxamide]
IC50 [1]: 47.5 ± 2.6 µM | IC50 [2]: 63.5 ± 3.7 µM

Cc1ccc(-n2c(SCC(=O)NNC(=O)Nc3ccc(C(F)(F)F)cc3Cl)nc3ccccc3c2=O)cc1 [Compound 10, N-(2-Chloro-4-(trifluoromethyl)phenyl)-2-(2-((4-oxo-3-(p-tolyl)-3,4-dihydroquinazolin-2-yl)thio)acetyl)hydrazinecarboxamide]
IC50 [1]: 86.9 ± 4.4 µM | IC50 [2]: 49.6 ± 2.7 µM

COc1ccc(-n2c(SCC(=O)NNC(=O)Nc3ccccc3)nc3ccccc3c2=O)cc1 [Compound 20, 2-(2-((3-(4-Methoxyphenyl)-4-oxo-3,4-dihydroquinazolin-2-yl)thio)acetyl)-N-phenylhydrazinecarboxamide]
IC50 [1]: 42.9 ± 2.6 µM | IC50 [2]: 5.17 ± 0.4 µM | IC50 (EGFR): 0.362 ± 0.014 µM | IC50 (VEGFR-2): 0.474 ± 0.02 µM | IC50 [3]: 4.42 to 6.39 µM | fold decrease in binding affinity (EGFR and VEGFR-2) (EGFR/VEGFR-2): 9–10 fold

Cc1ccc(-n2c(SCC(=O)NNC(=O)Nc3ccc(F)cc3)nc3ccccc3c2=O)cc1 [Compound 5, N-(4-Fluorophenyl)-2-(2-((4-oxo-3-(p-tolyl)-3,4-dihydroquinazolin-2-yl)thio)acetyl)hydrazinecarboxamide]
IC50 [1]: > 100 µM | IC50 [2]: 58.9 ± 3.4 µM

COc1ccc(NC(=O)NNC(=O)CSc2nc3ccccc3c(=O)n2-c2ccc(Cl)cc2)cc1 [Compound 16, 2-(2-((3-(4-Chlorophenyl)-4-oxo-3,4-dihydroquinazolin-2-yl)thio)acetyl)-N-(4-methoxyphenyl)hydrazinecarboxamide]
IC50 [1]: 17.8 ± 1.3 µM | IC50 [2]: 46.6 ± 2.6 µM

COc1ccc(-n2c(SCC(=O)NNC(=O)NCc3ccccc3)nc3ccccc3c2=O)cc1 [Compound 27, N-Benzyl-2-(2-((3-(4-methoxyphenyl)-4-oxo-3,4-dihydroquinazolin-2-yl)thio)acetyl)hydrazinecarboxamide]
IC50 [1]: > 100 µM | IC50 [2]: 87.3 ± 4.6 µM

COc1ccc(-n2c(SCC(=O)NNC(=O)Nc3ccc(Cl)cc3)nc3ccccc3c2=O)cc1 [Compound 22, N-(4-Chlorophenyl)-2-(2-((3-(4-methoxyphenyl)-4-oxo-3,4-dihydroquinazolin-2-yl)thio)acetyl)hydrazinecarboxamide]
IC50 [1]: 15.5 ± 1.2 µM | IC50 [2]: 37.8 ± 2.1 µM

COc1ccc(-n2c(SCC(=O)NNC(=O)Nc3ccc(C(F)(F)F)cc3Cl)nc3ccccc3c2=O)cc1 [Compound 26, N-(2-Chloro-4-(trifluoromethyl)phenyl)-2-(2-((3-(4-methoxyphenyl)-4-oxo-3,4-dihydroquinazolin-2-yl)thio)acetyl)hydrazinecarboxamide]
IC50 [1]: 30.2 ± 2.1 µM | IC50 [2]: 72.8 ± 4 µM

O=C(CSc1nc2ccccc2c(=O)n1-c1ccc(Cl)cc1)NNC(=O)NCc1ccccc1 [Compound 19, N-Benzyl-2-(2-((3-(4-chlorophenyl)-4-oxo-3,4-dihydroquinazolin-2-yl)thio)acetyl)hydrazinecarboxamide]
IC50 [1]: > 100 µM | IC50 [2]: 73.5 ± 4.2 µM

O=C(CSc1nc2ccccc2c(=O)n1-c1ccc(Cl)cc1)NNC(=O)Nc1ccc(C(F)(F)F)cc1Cl [Compound 18, N-(2-Chloro-4-(trifluoromethyl)phenyl)-2-(2-((3-(4-chlorophenyl)-4-oxo-3,4-dihydroquinazolin-2-yl)thio)acetyl)hydrazinecarboxamide]
IC50 [1]: 84.4 ± 4.2 µM | IC50 [2]: 34.6 ± 2 µM

COc1ccc(-n2c(SCC(=O)NNC(=O)Nc3ccc(F)cc3)nc3ccccc3c2=O)cc1 [Compound 21, N-(4-Fluorophenyl)-2-(2-((3-(4-methoxyphenyl)-4-oxo-3,4-dihydroquinazolin-2-yl)thio)acetyl)hydrazinecarboxamide]
IC50 [1]: 27.6 ± 1.9 µM | IC50 [2]: 11.5 ± 0.9 µM

Cc1ccc(NC(=O)NNC(=O)CSc2nc3ccccc3c(=O)n2-c2ccc(Cl)cc2)cc1 [Compound 15, 2-(2-((3-(4-Chlorophenyl)-4-oxo-3,4-dihydroquinazolin-2-yl)thio)acetyl)-N-(p-tolyl)hydrazinecarboxamide]
IC50 [1]: 43.2 ± 2.5 µM | IC50 [2]: 68.6 ± 3.9 µM

Cc1ccc(-n2c(SCC(=O)NNC(=O)Nc3ccc(Cl)cc3)nc3ccccc3c2=O)cc1 [Compound 6, N-(4-Chlorophenyl)-2-(2-((4-oxo-3-(p-tolyl)-3,4-dihydroquinazolin-2-yl)thio)acetyl)hydrazinecarboxamide]
IC50 [1]: 66.2 ± 3.9 µM | IC50 [2]: 14.2 ± 1.2 µM

O=C(CSc1nc2ccccc2c(=O)n1-c1ccc(Cl)cc1)NNC(=O)Nc1ccccc1 [Compound 12, 2-(2-((3-(4-Chlorophenyl)-4-oxo-3,4-dihydroquinazolin-2-yl)thio)acetyl)-N-phenylhydrazinecarboxamide]
IC50 [1]: 75.5 ± 4 µM | IC50 [2]: 19.5 ± 1.3 µM | IC50 [4]: 12.9 ± 1 µM

COc1ccc(NC(=O)NNC(=O)CSc2nc3ccccc3c(=O)n2-c2ccc(OC)cc2)cc1 [Compound 24, N-(4-Methoxyphenyl)-2-(2-((3-(4-methoxyphenyl)-4-oxo-3,4-dihydroquinazolin-2-yl)thio)acetyl)hydrazinecarboxamide]
IC50 [1]: 71.4 ± 3.8 µM | IC50 [2]: > 100 µM

COc1ccc(-n2c(SCC(=O)NNC(=O)Nc3ccc(C)cc3)nc3ccccc3c2=O)cc1 [Compound 23, 2-(2-((3-(4-Methoxyphenyl)-4-oxo-3,4-dihydroquinazolin-2-yl)thio)acetyl)-N-(p-tolyl)hydrazinecarboxamide]
IC50 [1]: 63.9 ± 3.7 µM | IC50 [2]: 41.3 ± 2.4 µM

COc1ccc(-n2c(SCC(=O)NNC(=O)Nc3c(C)cccc3C)nc3ccccc3c2=O)cc1 [Compound 25, N-(2,6-Dimethylphenyl)-2-(2-((3-(4-methoxyphenyl)-4-oxo-3,4-dihydroquinazolin-2-yl)thio)acetyl)hydrazinecarboxamide]
IC50 [1]: 56.4 ± 3.3 µM | IC50 [2]: 83.6 ± 4.5 µM

Cc1ccc(NC(=O)NNC(=O)CSc2nc3ccccc3c(=O)n2-c2ccc(C)cc2)cc1 [Compound 7, 2-(2-((4-Oxo-3-(p-tolyl)-3,4-dihydroquinazolin-2-yl)thio)acetyl)-N-(p-tolyl)hydrazinecarboxamide]
IC50 [1]: > 100 µM | IC50 [2]: 76.4 ± 4.3 µM

Cc1ccc(-n2c(SCC(=O)NNC(=O)NCc3ccccc3)nc3ccccc3c2=O)cc1 [Compound 11, N-Benzyl-2-(2-((4-oxo-3-(p-tolyl)-3,4-dihydroquinazolin-2-yl)thio)acetyl)hydrazinecarboxamide]
IC50 [1]: 54.1 ± 3 µM | IC50 [2]: 8.1 ± 0.6 µM | IC50 (EGFR): 0.117 ± 0.005 µM | IC50 (VEGFR-2): 0.156 ± 0.007 µM

Cc1ccc(-n2c(SCC(=O)NNC(=O)Nc3c(C)cccc3C)nc3ccccc3c2=O)cc1 [Compound 9, N-(2,6-Dimethylphenyl)-2-(2-((4-oxo-3-(p-tolyl)-3,4-dihydroquinazolin-2-yl)thio)acetyl)hydrazinecarboxamide]
IC50 [1]: 62.2 ± 3.5 µM | IC50 [2]: 53.1 ± 3 µM

Cc1cccc(C)c1NC(=O)NNC(=O)CSc1nc2ccccc2c(=O)n1-c1ccc(Cl)cc1 [Compound 17, 2-(2-((3-(4-Chlorophenyl)-4-oxo-3,4-dihydroquinazolin-2-yl)thio)acetyl)-N-(2,6-dimethylphenyl)hydrazinecarboxamide]
IC50 [1]: 89.4 ± 4.7 µM | IC50 [2]: 22.4 ± 1.5 µM
